# Source: PubChem (several laboratories)
# CaV13 FRET inh – Primary screen for inhibitors of IQ motif and Ca2+-dependent inactivation inhibitor domain binding in CACNA1D, Förster resonance energy transfer in living cells, …; HEK cells, CFP/YFP FRET ICDI-IQ, plate reader, 10 min; percent FRET-ratio fall versus neutral wells; inhibition, % at 12.3 µM; 340,000 tested, 0.098% active; AID 743397;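 active means mean replicate inhibition of at least 30% and at least 1% of replicates passing that level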;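 further: 0% = median of the neutral control wells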
# CendR NRP1 mod – alters CendR peptide binding to human NRP-1. O14786. FAM-RPARPAR peptide binding to NRP-1, fluorescence polarization. inhibition, % at 25 µM. 360,000 tested, 0.85% active. AID 602438;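 active means inhibition or corrected inhibition above about 18%, plus a signal ratio from 0.5 to 1.5, limit read from the data, passing the limit was not always enough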
# Arr AP2 block – inhibitors of human beta-arrestin and AP2 interaction | AID 504490 | 340,000 tested, 0.31% active | FITC-arrestin peptide / GST-AP2 beads, flow cytometry; AP2 beta2 appendage carries R879A mutation | inhibition, % at 10 µM;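 active means inhibition above a set limit, near 3 SD of compounds lacking own fluorescence, cut at about 54% in these data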;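 further: plate controls were DMSO wells for no effect and 5 µM unlabelled arrestin peptide for full effect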
#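 System: GST-AP2 R879A bound to glutathione beads, E. coli-expressed. Also added: 50 nM FITC-arrestin peptide. Schedule: compound with beads 12 min RT, then probe 1 h RT. Signal: bead flow cytometry, FITC channel. Read-out basis: percent response.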
# ADAM17 inh – inhibitors of human ADAM17 | P78536 | inhibition, % at 6.95 µM | recombinant ADAM17, EDANS/DABCYL FRET peptide cleavage | 370,000 tested, 0.83% active | AID 720648;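 active means inhibition above the mean of compounds lying between control limits plus 3 SD, set per campaign, cut at about 8.5% in these data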;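 further: 0% = DMSO-only wells as the low control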
# Target sequence (P78536 215-824 limits assumed): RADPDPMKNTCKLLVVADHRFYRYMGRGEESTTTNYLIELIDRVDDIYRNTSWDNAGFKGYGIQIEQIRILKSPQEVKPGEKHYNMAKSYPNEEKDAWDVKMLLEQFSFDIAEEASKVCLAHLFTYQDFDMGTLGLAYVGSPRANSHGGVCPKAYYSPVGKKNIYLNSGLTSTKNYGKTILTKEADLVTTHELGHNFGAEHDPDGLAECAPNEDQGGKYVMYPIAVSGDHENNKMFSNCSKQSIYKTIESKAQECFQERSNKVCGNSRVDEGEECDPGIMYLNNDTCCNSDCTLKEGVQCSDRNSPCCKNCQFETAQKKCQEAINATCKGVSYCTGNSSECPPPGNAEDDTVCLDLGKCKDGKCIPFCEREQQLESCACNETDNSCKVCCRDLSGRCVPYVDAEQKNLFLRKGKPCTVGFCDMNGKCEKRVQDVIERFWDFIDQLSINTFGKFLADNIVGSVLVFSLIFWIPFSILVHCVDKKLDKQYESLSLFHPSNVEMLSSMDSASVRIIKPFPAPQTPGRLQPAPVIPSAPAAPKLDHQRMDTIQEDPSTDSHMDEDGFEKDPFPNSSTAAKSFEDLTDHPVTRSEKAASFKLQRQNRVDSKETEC
# ADAM10 inh – inhibitors of human ADAM10; recombinant ADAM10, EDANS/DABCYL FRET peptide cleavage, 3 h; inhibition, % at 7 µM; 370,000 tested, 0.62% active; AID 720582;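 active means inhibition above a per-campaign cutoff equal to the mean of compounds falling between control-based bounds plus 3 SD, cut at about 20% in these data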;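 further: 0% = DMSO wells while the 100% control is not disclosed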
# FAS TE block – inhibitors of human fatty acid synthase thioesterase domain; P49327; inhibition, % at 15 µM; 360,000 tested, 0.67% active; recombinant FAS-TE, OMFH fluorogenic substrate, fluorescence endpoint;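 active means compounds whose normalised, plate-corrected inhibition of enzyme fluorescence in the single-dose primary screen is 50% or more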;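 further: 0% = DMSO with enzyme and 100% = substrate without enzyme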
# ADAM10 confirm – human ADAM10 inhibition, confirmation; ADAM10 QFRET peptide cleavage, EDANS fluorescence; inhibition, % at 6.95 µM; 2,100 tested, 1% active; shares compounds with ADAM10 inh;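 active means inhibition above about 20% chosen separately for each screening run, limit read from the data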;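 further: 0% = DMSO wells and 100% = marimastat wells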
# ADAM17 ctr – ADAM17 inhibition, counter-screen for ADAM10 exosite hits; shares compounds with ADAM10 inh; ADAM17 QFRET peptide cleavage, EDANS fluorescence; inhibition, % at 6.95 µM; 2,100 tested, 0.5% active;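 active means mean triplicate inhibition above the solvent-only control wells' mean plus 3 SD, cut at about 12% in these data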;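 further: 0% = DMSO wells and 100% = marimastat wells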
# ADAM10 counter – ADAM10 inhibition, counter-screen for ADAM17 exosite hits | recombinant ADAM10, EDANS/DABCYL FRET peptide cleavage, 3 h | inhibition, % at 6.95 µM | 2,900 tested, 47% active | AID 743256 | shares compounds with ADAM17 inh;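 active means mean inhibition over the triplicate runs exceeds the activity threshold set in the earlier primary screen, cut at about 20% in these data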;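 further: 0% = DMSO wells and 100% = marimastat wells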
# ADAM17 confirm – human ADAM17 inhibition, confirmation | inhibition, % at 6.95 µM | recombinant ADAM17, EDANS/DABCYL QFRET peptide cleavage | 2,900 tested, 65% active | shares compounds with ADAM17 inh;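 active means mean inhibition across replicates above the hit cutoff set in the primary screen, cut at about 8.5% in these data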;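 further: 0% = DMSO wells and 100% = marimastat wells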
# The depositor's hits bear a star; . = not tested or not shown. Compounds with a hit are over-represented: about 2.9% of the library has one in this group of screens.
SMILES,CaV13 FRET inh,CendR NRP1 mod,Arr AP2 block,ADAM17 inh,ADAM10 inh,FAS TE block,ADAM10 confirm,ADAM17 ctr,ADAM10 counter,ADAM17 confirm
CCOC(=O)c1c(CSc2ccccc2)oc2ccc(O)cc12,-4,-8,-9,11*,29*,38,6,2,42*,16*
N#CCCn1nc(-c2ccc([N+](=O)[O-])cc2)cc1Nc1ccccc1NC(=O)C(F)(F)F,-4,-2,4,20*,36*,5,0,0,16,9.5*
Cc1ccc(Cl)cc1N(CC(=O)Nc1cccc(N(C)S(C)(=O)=O)c1)S(C)(=O)=O,-6,12,-7,-2,0,2,.,.,.,.
Cc1ccccc1S(=O)(=O)NC(=O)C1(C)CCN1C(=O)Cc1cccs1 (centres undefined),-4,-10,.,-3,-4,-6,.,.,.,.
Cc1ccc([C@H]2N[C@]3(CCCN(Cc4ccc(C(F)(F)F)cc4)C3=O)[C@H]3C(=O)N(Cc4ccccc4)C(=O)[C@@H]23)cc1,-1,3,.,12*,28*,36,4,1,34*,20*
C=CCN1C(=O)[C@H](CC(=O)N2CCOCC2)[C@@]2(C(=O)OCC)CCCC=C12,.,.,.,-4,-4,.,.,.,.,.
O=C(Nc1ccc(C(F)(F)F)cc1[N+](=O)[O-])O[C@H]1[C@H](Cc2ccccc2)NS(=O)(=O)[C@H]2C[C@@H]3C=C[C@]12O3,-4,1,7,14*,29*,35,3,0,11,5
CC(=O)c1cccc(-c2ccnc3c2CC(C(=O)Nc2ccc(Cl)cc2)O3)c1 (centres undefined),-8,-5,.,8.7*,24*,43,3,1,11,7
COc1cc(NC(=O)c2ccno2)cc(C(=O)Nc2cccc(C(F)(F)F)c2)c1,-4,0,.,12*,28*,30,0,0,25*,13*
Cc1ccccc1NC(=S)NNc1ncc(C(F)(F)F)cc1Cl,-4,-1,2,2,8,-4,.,.,.,.
CCOC(=O)[C@H]1[C@H]2COc3ccc(C)cc3[C@@H]2N2C(=O)c3cc(C)ccc3NC(=O)[C@@]12C,-12,4,5,-5,-10,0,.,.,.,.
Cc1ccc(OCCNC(=O)c2cc(C(=O)NCCOc3ccc(C)cc3)cc([N+](=O)[O-])c2)cc1,-5,-2,-10,2,-4,31,.,.,.,.
Cc1cccc(S(=O)(=O)NC(=O)C2(C)CCN2C(=O)Cc2ccc(Cl)cc2Cl)c1 (centres undefined),-6,-10,.,0,0,-8,.,.,.,.
Cc1ccc(-c2nnn(CC(=O)N(c3cccc(O)c3)C(C(=O)NC(C)(C)C)c3cccs3)n2)o1 (centres undefined),-7,-12,26,.,.,-1,.,.,.,.
CC(C)Cn1c(-c2ccc(Br)cc2)c[nH]c1=S,0,6,-10,14*,26*,6,1,0,6,9.0*
O=C(/C=C/c1ccc([N+](=O)[O-])cc1)c1ccccc(=O)c1O,-6,-31,12,12*,25*,8,13,4,32*,33*
COc1ccc(C2CC(=O)C(c3ccc(C(C)=O)cc3)=CN2Cc2ccccc2)cc1 (centres undefined),-4,.,.,-18,-74,.,.,.,.,.
CCN(CC)C(=O)[C@H]1C[C@H](CC(=O)NCc2cccc(C(F)(F)F)c2)C(=O)N2CCc3c([nH]c4ccc(Cl)cc34)[C@]12C,-5,-9,-5,11*,23*,36,3,1,31*,13*
O=C(NO)c1ccc(OC(F)F)cc1,-5,2,-4,15*,25*,-6,11,2,15,19*
CCOc1ccccc1NC(=O)COC(=O)c1ccccc1SCC(=O)N1CCCC1,-6,-2,-8,-3,4,3,.,.,.,.
COC/C=C/C1=CC2=CC(=O)C(C)(OC(=O)c3cnc4ccccc4n3)C(=O)C2=CN1C1CC1 (centres undefined),-12,-20,26,-5,5,-12,.,.,.,.
CS(=O)(=O)N1CCC[C@]2(CC[C@@H](CCC#N)O2)C1,.,.,.,0,-2,.,.,.,.,.
Nc1[nH]c(C(=O)c2ccccc2)c(-c2ccc(Br)cc2)c1C(=O)c1ccc(Br)cc1,-7,-16,.,-1,-2,2,.,.,.,.
CCOC(=O)c1c(CSc2ccc(C)cc2)oc2ccc(O)cc12,-4,3,29,13*,30*,25,12,4,46*,19*
CCc1ccc(N2CC(C(=O)Nc3ccc(OC)c(S(=O)(=O)N4CCOCC4)c3)CC2=O)cc1 (centres undefined),-6,10,.,1,0,-5,.,.,.,.
Nc1nc(-c2ccccc2)c(N=Nc2ccccc2Cl)s1,-5,-7,25,16*,26*,25,14,5,40*,25*
CCc1nc2ccc(C(=O)NCCc3ccccn3)cn2c1N(C)Cc1ccc(N(C)C)cc1,-5,0,.,-6,-12,-6,.,.,.,.
Clc1ccc(-c2[nH]ncc2N=Nc2ccccc2)cc1,-1,-6,-14,10*,22*,-60,9,3,15,10*
COc1ccc(COc2ccc3c(C)cc(=O)oc3c2)cc1,10,2,7,-21,-43,29,.,.,.,.
